Each structure is given as a SMILES string. Calls of active or inactive are those of the source. The calls are words filed in the database; no cut-off is given here.

In assay [1] the test system is Mus musculus. As to the kind of experiment: Antitumor activity against mouse advanced Lewis lung carcinoma allografted in BDF1 mouse assessed as complete regression of established tumor at 36 mg/kg, ip administered as single dose on 7th day post-tumor implantation. The class given is functional, organism-based. The arrangement: dose 36 mg/kg. In outline: (§1)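 BDF1 mice (C57Blk/6 × DBA/2) implanted sc by trocar with Lewis lung tumor fragments of about 40 mg, taken only from bacteriologically sterile donor tumors. Mice bearing tumors of about 400 mg (day 6-7) were selected. Each received a single ip dose on day 7, at or below the LD10 in normal mice. Groups were of 10 mice. Tumor weight was taken from calipers as w = ab²/2, measured at least twice weekly. Matched non-tumor mice served as toxicity controls.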

Assay [2] in a line: Antitumor activity against mouse advanced Lewis lung carcinoma allografted in BDF1 mouse assessed as increase in host life span at 36 mg/kg, ip administered as single dose on 7th day post-tumor implantation. The assay is classed as functional. To be noted: route intraperitoneal. In outline: (§2)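 BDF1 mice (C57Blk/6 × DBA/2) implanted sc by trocar with about 40 mg Lewis lung tumor fragments from bacteriologically sterile donors. Advanced-disease groups held tumors of about 400 mg by day 6-7, sized by caliper (w = ab²/2). Single ip injection on day 7, in water or saline vehicle, at or below the LD10 in normal mice. Tumors measured at least twice weekly.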

Assay [3] concerns Mus musculus. Kind of assay: Antitumor activity against mouse advanced Lewis lung carcinoma allografted in BDF1 mouse assessed as disease cure at 36 mg/kg, ip administered as single dose on 7th day post-tumor implantation measured for 80 days post-drug treatment. The class given is functional, organism-based. The arrangement: dose 36 mg/kg. The method, boiled down: as §1
In assay [4] the test system is Mus musculus. Kind of assay: Antitumor activity against mouse advanced Lewis lung carcinoma allografted in ip dosed BDF1 mouse assessed as disease cure administered as single dose on day 6 or 7 post-tumor implantation. The class given is functional, organism-based. In outline: as §1
Assay [5] in a line: Antitumor activity against mouse advanced Lewis lung carcinoma allografted in ip dosed BDF1 mouse assessed as increase in host lifespan administered as single dose on day 6 or 7 post-tumor implantation. The assay is classed as functional. In outline:
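Advanced Lewis lung model: about 40 mg fragments implanted sc by trocar into BDF1 mice, and mice with tumors of about 400 mg (day 6-7) selected. Tumor weight from calipers, w = ab²/2. Agent given as one ip dose in distilled water or physiological saline. Nontumor-bearing mice received matching doses as toxicity controls.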

The subject of assay [6] is Mus musculus. Kind of assay: Antitumor activity against mouse advanced Lewis lung carcinoma allografted in ip dosed BDF1 mouse assessed as complete regression of established tumor administered as single dose on day 6 or 7 post-tumor implantation. The assay is classed as functional, organism-based. In outline: as §1
For assay [7], the system named is Mus musculus. As to the kind of experiment: Antitumor activity against mouse advanced Lewis lung carcinoma allografted in BDF1 mouse assessed as disease cure at 40 mg/kg, ip administered as single dose on 7th day post-tumor implantation measured for 80 days post-drug treatment. The arrangement: dose 40 mg/kg. The assay is classed as functional, organism-based. In outline: as §2

Assay [8] is described as follows: Antitumor activity against mouse advanced Lewis lung carcinoma allografted in BDF1 mouse assessed as increase in host life span at 40 mg/kg, ip administered as single dose on 7th day post-tumor implantation. The class given is functional. The conditions noted are these: route intraperitoneal. The method, boiled down:
as §2

The subject of assay [9] is Mus musculus. Kind of assay: Antitumor activity against mouse advanced Lewis lung carcinoma allografted in BDF1 mouse assessed as disease cure at 50 mg/kg, ip administered as single dose on 7th day post-tumor implantation measured for 80 days post-drug treatment. The assay is classed as functional, organism-based. Details: dose 50 mg/kg. The method, boiled down: as §2

Assay [10] can be described thus: Antitumor activity against mouse advanced Lewis lung carcinoma allografted in BDF1 mouse assessed as increase in host life span at 50 mg/kg, ip administered as single dose on 7th day post-tumor implantation. The assay is classed as functional. The conditions noted are these: route intraperitoneal. The method, boiled down: as §2
Assay [11] concerns Mus musculus. Kind of assay: Antitumor activity against mouse advanced Lewis lung carcinoma allografted in BDF1 mouse assessed as complete regression of established tumor at 9 mg/kg, ip administered as single dose on 7th day post-tumor implantation. The assay is classed as functional, organism-based. Details: dose 9 mg/kg. The method, boiled down: as §1
Assay [12] is described as follows: Antitumor activity against mouse advanced Lewis lung carcinoma allografted in BDF1 mouse assessed as increase in host life span at 9 mg/kg, ip administered as single dose on 7th day post-tumor implantation. The class given is functional. To be noted: route intraperitoneal. In outline: as §2
The subject of assay [13] is Mus musculus. Kind of assay: Antitumor activity against mouse advanced Lewis lung carcinoma allografted in BDF1 mouse assessed as disease cure at 9 mg/kg, ip administered as single dose on 7th day post-tumor implantation measured for 80 days post-drug treatment. The assay is classed as functional, organism-based. Details: dose 9 mg/kg. The method, boiled down: as §1

Assay [14] in a line: Antitumor activity against mouse advanced Lewis lung carcinoma allografted in BDF1 mouse assessed as increase in host life span at 45 mg/kg, ip administered as single dose on 7th day post-tumor implantation. The assay is classed as functional. To be noted: route intraperitoneal. The method, boiled down: as §2
Assay [15] can be described thus: Antitumor activity against mouse advanced Lewis lung carcinoma allografted in BDF1 mouse assessed as increase in host life span at 30 mg/kg, ip administered as single dose on 7th day post-tumor implantation. The class given is functional. To be noted: route intraperitoneal. The method, boiled down: as §2
The subject of assay [16] is Mus musculus. As to the kind of experiment: Antitumor activity against mouse advanced Lewis lung carcinoma allografted in BDF1 mouse assessed as disease cure at 45 mg/kg, ip administered as single dose on 7th day post-tumor implantation measured for 80 days post-drug treatment. Details: dose 45 mg/kg. The assay is classed as functional, organism-based. In outline:
as §1

Assay [17] concerns Mus musculus. As to the kind of experiment: Antitumor activity against mouse advanced Lewis lung carcinoma allografted in BDF1 mouse assessed as complete regression of established tumor at 30 mg/kg, ip administered as single dose on 7th day post-tumor implantation. The assay is classed as functional, organism-based. Details: dose 30 mg/kg. In outline: as §1
The subject of assay [18] is Mus musculus. Kind of assay: Antitumor activity against mouse advanced Lewis lung carcinoma allografted in BDF1 mouse assessed as disease cure at 30 mg/kg, ip administered as single dose on 7th day post-tumor implantation measured for 80 days post-drug treatment. The arrangement: dose 30 mg/kg. The assay is classed as functional, organism-based. In outline: as §1
In assay [19] the test system is Mus musculus. As to the kind of experiment: Antitumor activity against mouse advanced Lewis lung carcinoma allografted in BDF1 mouse assessed as disease cure at 11 mg/kg, ip administered as single dose on 7th day post-tumor implantation measured for 80 days post-drug treatment. The assay is classed as functional, organism-based. The arrangement: dose 11 mg/kg. In outline:
as §1

The nature of assay [20]: Antitumor activity against mouse advanced Lewis lung carcinoma allografted in BDF1 mouse assessed as increase in host life span at 11 mg/kg, ip administered as single dose on 7th day post-tumor implantation. The assay is classed as functional. The conditions noted are these: route intraperitoneal. The method, boiled down: as §2
Assay [21] deals with Mus musculus. As to the kind of experiment: Antitumor activity against mouse early Lewis lung carcinoma allografted in ip dosed BDF1 mouse administered as single dose on 1 or 2 days post-tumor implantation measured for 80 days post-drug treatment. The class given is functional, organism-based. In outline: (§3)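 BDF1 mice implanted sc by trocar with ~40 mg Lewis lung fragments from sterile donor tumors. A single ip dose was given on day 1 or 2 after implant, in water or saline vehicle. Cures were scored in animals observed for at least 80 days after treatment. Drug-toxicity controls were matched non-tumor-bearing mice monitored for body weight and deaths.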

The subject of assay [22] is Mus musculus. As to the kind of experiment: Antitumor activity against mouse advanced Lewis lung carcinoma allografted in BDF1 mouse assessed as disease cure at 144 mg/kg, ip administered as single dose on 7th day post-tumor implantation measured for 80 days post-drug treatment. The assay is classed as functional, organism-based. The arrangement: dose 144 mg/kg. In outline:
as §1

The nature of assay [23]: Antitumor activity against mouse advanced Lewis lung carcinoma allografted in BDF1 mouse assessed as increase in host life span at 144 mg/kg, ip administered as single dose on 7th day post-tumor implantation. The conditions noted are these: route intraperitoneal. The assay is classed as functional. The method, boiled down: as §2
The nature of assay [24]: Ratio of ED50 for antitumor activity against mouse L1210 cells allografted in ip dosed mouse to LD10 for mouse.
The subject of assay [25] is Mus musculus. As to the kind of experiment: Antitumor activity against mouse early Lewis lung carcinoma allografted in ip dosed BDF1 mouse assessed as disease cure administered as single dose on 1 or 2 days post-tumor implantation measured for 80 days post-drug treatment. The class given is functional. The method, boiled down: as §3

One may read the ILS as the gain in survival time of treated over control animals, in per cent. As to `CC(=O)O[C@H]1CC[C@H](NC(=O)N(CCCl)N=O)CC1`, the inhibition result in the assay on Mus musculus [1] and in the assay on Mus musculus [6] was “inactive” each time. Also, in [2], the ILS at 36 mg/kg was determined as 34%. For the same compound, the outcome in the assay on Mus musculus [3] and in the assay with Mus musculus [4] was inactive. For the same compound, in assay [5], the ILS is more than 25%.
On to `O=NN(CCCl)C(=O)NC1CCCCC1` [LOMUSTINE], for which the result in the assay on Mus musculus [7], with Mus musculus [9] and with Mus musculus [4] was inactive. In addition, in assay [8], the ILS at 40 mg/kg is 31%. In addition, the ILS at 50 mg/kg in [10] stood at 15%. Besides, in the assay with Mus musculus [6], the inhibition entry is “Active”.
As to `O=NN(CCF)C(=O)NC1CC2CCC1C2` (centres undefined), in the assay with Mus musculus [11], the inhibition entry is “inactive”. Further, the ILS at 9 mg/kg in assay [12] is 40%. For the same compound, the result in the assay on Mus musculus [13] was inactive.
Take `CCOC(=O)[C@H]1CCC[C@@H](NC(=O)N(CCCl)N=O)C1` (relative stereo): the ILS at 45 mg/kg in assay [14] worked out at 0%. Moreover, the ILS at 30 mg/kg in assay [15] was 62%. Further, the outcome with Mus musculus [16], in the assay on Mus musculus [18] and in the assay on Mus musculus [4] was inactive. Further, the inhibition result with Mus musculus [17] was “inactive”. Also, in the assay on Mus musculus [6], the inhibition entry is “Active”.
As to `O=NN(CCCl)C(=O)NC1CCS(=O)(=O)CC1`, the result with Mus musculus [19] and with Mus musculus [4] was inactive. In addition, the ILS at 11 mg/kg in [20] stood at 27%. Further, the ILS in [5] was more than 25%. In the assay on Mus musculus [6], the inhibition entry was “inactive”.
For the compound `O=NN(CCCl)C(=O)NC1C2CC3CC(C2)CC1C3` (centres undefined), the outcome with Mus musculus [21], in the assay with Mus musculus [22], in the assay on Mus musculus [25] and in the assay on Mus musculus [4] was inactive. For the same compound, the ILS at 144 mg/kg in [23] came out at 19%. For the same compound, the Ratio in assay [24] worked out at 0.6. The inhibition result in the assay on Mus musculus [6] is “Active”.
